Assay results from different studies.
Protocols differ between the studies behind these lines.
CYP51: Sterol 14-alpha demethylase (CYP51, Trypanosoma cruzi, UniProt Q7Z1V1)
MTNR1A: Melatonin receptor type 1A (MTNR1A, Homo sapiens, UniProt P48039)
Tmem97: Sigma intracellular receptor 2 (Tmem97, Rattus norvegicus, UniProt Q5U3Y7)
F2 trypsin-like site: Prothrombin, trypsin-like site (F2, Bos taurus, UniProt P00735)
FLT3: Receptor-type tyrosine-protein kinase FLT3 (FLT3, Homo sapiens, UniProt P36888)

CC(C)c1ccc(NC(=O)O[C@H](Cn2ccnc2)c2ccc(F)cc2)cc1
Kd (CYP51; binding): 0.032 µM

CCc1nc2cc(OCCCCN3CCC(c4cccc(Cl)c4Cl)CC3)ccc2s1
Ki (5-hydroxytryptamine receptor 2C (HTR2C, Homo sapiens, UniProt P28335); cell-free assay, radioligand): 0.21 µM

Cc1cc2nc3c(=O)[nH]c(=O)nc-3n(C[C@H](O)[C@H](O)[C@H](O)COP(=O)(O)OP(=O)(O)OC[C@H]3O[C@@H](n4cnc5c(N)ncnc54)[C@H](O)[C@@H]3O)c2cc1C
Kd (DNA topoisomerase 2-alpha (TOP2A, Homo sapiens, UniProt P11388); binding; lysate): 0.141 µM

O=C(NCCc1cccc2ccccc12)C1CCC1
EC50 (MTNR1A; β-arrestin recruitment, agonist): 0.288 µM

O=C(NCCN1CCCCC1)c1cc(Br)ccc1OCCF
Ki (Tmem97; ligand displacement, radioligand; cell membranes): 0.0102 µM

O=C(Nc1ccc(Sc2ccc([N+](=O)[O-])cc2)cc1)O[C@H](Cn1ccnc1)c1ccc(Cl)cc1
Kd (CYP51; binding): 0.162 µM

Clc1ccc(CNc2cccc(-c3nnc[nH]3)c2)cc1Cl
EC50 (MTNR1A; cAMP, agonist, luciferase): 0.229 µM

COc1ccc2[nH]cc(CCNC(C)=O)c2c1I
EC50 (MTNR1A; GTPγS binding, agonist, radiometric; cell membranes): 0.112 µM

O=C(O[C@H](Cn1ccnc1)c1ccccc1)c1ccc(-c2ccccc2)cc1
Kd (CYP51; binding): 0.046 µM

COc1cccc2c1CCN(C(=O)c1c[nH]nc1-c1ccc(Cl)s1)C2
EC50 (MTNR1A; cAMP, agonist, luciferase): 0.0763 µM

CC(C)(C)[C@H](NC(=O)[C@H](CCONC(=N)N)NC(=O)Cc1ccc(CN)cc1)C(=O)N[C@@H](CCONC(=N)N)C(=O)NCc1ccc(C(=N)N)cc1
Ki (F2 trypsin-like site; enzyme activity, inhibitor; pH 8): 25 µM

CCCN1CCN(c2ccc(-c3cncc(Cl)c3N3CCC4(CCNC4=O)CC3)cc2)CC1
Kd (Myotonin-protein kinase (DMPK, Homo sapiens, UniProt Q09013); cell-free assay; lysate): 18.4 µM

COc1ccc2c(c1)N(Cc1cc(=O)c(OC)co1)CCO2
EC50 (MTNR1A; cAMP, agonist, luciferase): 0.00056 µM

c1ccc(-c2ccc(Nc3nccc(NC4CCCCC4)n3)cc2)nc1
IC50 (FLT3; enzyme activity, inhibitor): 1.88 µM

COc1ccc2c(c1)C(CNC(N)=O)Cc1ccccc1C2 (centres unmarked)
EC50 (MTNR1A; GTPγS binding, agonist, radiometric; cell membranes): 0.0282 µM

c1cncc(-c2cccc(Nc3nccc(NC4CCNCC4)n3)c2)c1
IC50 (FLT3; enzyme activity, inhibitor): 0.008 µM

CCOc1ccc(CNc2cccnc2)cc1
EC50 (MTNR1A; cAMP, agonist, luciferase): 0.0635 µM

CCC(=O)NC1Cc2ccccc2C(c2ccccc2)C1 (centres unmarked)
EC50 (MTNR1A; β-arrestin recruitment, agonist): 0.759 µM

COc1cccc2c1CCN(C(=O)c1cncn1C)C2
EC50 (MTNR1A; cAMP, agonist, luciferase): 0.0227 µM

O=C(O)CNC(=O)C(=O)O
Kd (Glutamate dehydrogenase 1, mitochondrial (GLUD1, Bos taurus, UniProt P00366); binding, NMR): 10000 µM

Cn1cc(C[C@@H](N)C(=O)O)c2ccccc21
Ki (Dihydrofolate reductase (DHFR, Homo sapiens, UniProt P00374); enzyme activity, inhibitor; pH 7): 810 µM

c1cc(Nc2nccc(NC3CCCCC3)n2)cc(C2CC2)c1
IC50 (FLT3; enzyme activity, inhibitor): 2.59 µM

CN(Cc1ccsc1)c1ccnc(Cl)c1
EC50 (MTNR1A; cAMP, agonist, luciferase): 2.66 µM

COc1ccc2ncn(CCNC(C)=O)c2c1
EC50 (MTNR1A; β-arrestin recruitment, agonist): 0.871 µM

COC(=O)c1cccc(-c2cccc(Nc3nccc(NC4CCCCC4)n3)c2)c1
IC50 (FLT3; enzyme activity, inhibitor): 13.3 µM

COC(=O)c1nccc(N(C)CC2CCCCC2O)n1 (centres unmarked)
EC50 (MTNR1A; cAMP, agonist, luciferase): 1.86 µM

c1cc(Nc2nccc(NC3CCCCC3)n2)cc(-c2cc[nH]n2)c1
IC50 (FLT3; enzyme activity, inhibitor): 0.096 µM

O=C(NCCCn1ccnc1)O[C@@H](Cn1ccnc1)c1ccc(F)cc1
Kd (CYP51; binding): 0.087 µM

c1cncc(C2CCCC(Nc3nccc(NC4CCCCC4)n3)C2)c1 (centres unmarked)
IC50 (FLT3; enzyme activity, inhibitor): > 23 µM

Cc1cc(Nc2cc3ncccc3c(N[C@@H]3C[C@H]4CC[C@@H](C3)N4CCC#N)n2)n[nH]1
Kd (Ephrin type-B receptor 6 (EPHB6, Homo sapiens, UniProt O15197); binding, competition with immobilised ligand): 2 µM

COc1ccc(-c2nsc(NC(=O)[C@@H]3C[C@H]3C)c2C)cc1
Ki (Metabotropic glutamate receptor 1 (Grm1, Rattus norvegicus, UniProt P23385); ligand displacement, radioligand): 0.0006 µM

CC(C)(C)[C@H](NC(=O)[C@H](CCCNC(=N)N)NC(=O)Cc1ccc(CNC(=N)N)cc1)C(=O)N[C@@H](CCCNC(=N)N)C(=O)NCc1ccc(C(=N)N)cc1
Ki (F2 trypsin-like site; enzyme activity, inhibitor; pH 8): 20 µM

Cc1ccc(C(=O)Nc2ccc(Oc3cc4cnn(C)c4cc3-c3cn[nH]c3)c(F)c2)c(=O)n1-c1ccc(F)cc1
IC50 (FLT3; enzyme activity, inhibitor, radiometric): 0.031 µM

COc1cc2c(CCNC(C)=O)c(I)[nH]c2cc1[N+](=O)[O-]
EC50 (MTNR1A; GTPγS binding, agonist, radiometric; cell membranes): 0.0209 µM

COc1cc2c(cc1OC)CN(CCCCn1ccc3c(OC)cccc31)C2
Ki (Tmem97; ligand displacement, radioligand; cell membranes): 0.0063 µM

c1cncc(-c2cccc(Nc3nccc(NC4CCCC4)n3)c2)c1
IC50 (FLT3; enzyme activity, inhibitor): 0.013 µM

CC(C)(C)[C@H](NC(=O)[C@H](CCONC(=N)N)NC(=O)Cc1ccc(CN)cc1)C(=O)N[C@@H](CCCCN)C(=O)NCc1ccc(C(=N)N)cc1
Ki (F2 trypsin-like site; enzyme activity, inhibitor; pH 8): 10 µM

COc1cc2c(CCNC(C)=O)c[nH]c2cc1I
EC50 (MTNR1A; cAMP, agonist, TR-FRET): 0.00661 µM

NC(=S)N/N=C1\C(=O)Nc2ccccc21
Ki (Tmem97; ligand displacement, radioligand; cell membranes): > 10 µM

COc1ccc(CNc2cccnc2)cc1Br
EC50 (MTNR1A; cAMP, agonist, luciferase): 0.049 µM

COc1cccc(-c2cccc(Nc3nccc(NC(C)C)n3)c2)c1
IC50 (FLT3; enzyme activity, inhibitor): 6.97 µM

Cc1cnc(-c2ccc(-c3ccc(NC(=O)Nc4c(F)cc(F)cc4F)cc3F)c3c2C(=O)NC3)[nH]1
Kd (Aurora kinase A (AURKA, Homo sapiens, UniProt O14965); binding, competition with immobilised ligand): 0.0029 µM

CCc1ccc2scc(CCNC(C)=O)c2c1
EC50 (MTNR1A; cAMP, agonist, TR-FRET): 0.0398 µM

Nc1nc(NCc2ccc(Oc3ccccc3)cc2)nc(-c2c(F)cccc2CO)n1
Ki (MTNR1A; cell-free assay, radioligand): 5.9 µM
